One series deals with HBL-100. The experiment in a line: Growth inhibition of human HBL100 cells after 48 hrs by sulforhodamine B assay. The note with it: HBL-100, 48 h. The format is functional. The method in brief: (§1)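 Cells in RPMI 1640 with 5% heat-inactivated FCS and 2 mM L-glutamine at 37 °C, 5% CO2. Seeded per well: 7500 (HBL-100, SW1573), 15,000 (A2780, HeLa, T47D) or 20,000 (WiDr). Drug added day 1 in triplicate dilutions (DMSO 0.25% v/v) for 48 h. Cells fixed with cold TCA, 60 min, 4 °C, then SRB stained and read at 492 nm. NCI percentage-growth formulas used; GI50 taken at PG +50.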
On the technique in general: Sulforhodamine B stains cellular protein and so reports cell mass.

The next series has as its system WiDr. Nature of the series: Growth inhibition of human WiDr cells after 48 hrs by sulforhodamine B assay. The format is functional. The method, boiled down:
as §1

For the next series, the system named is SW1573. Nature of the series: Growth inhibition of human SW1573 cells after 48 hrs by sulforhodamine B assay. The format is functional. The settings on record: SW1573, 48 h. The method in brief:
as §1

Another series has as its system HeLa. Nature of the series: Growth inhibition of human HeLa cells after 48 hrs by sulforhodamine B assay. The format is functional. The method in brief:
as §1

The test system of another series is A2780. Nature of the series: Growth inhibition of human A2780 cells after 48 hrs by sulforhodamine B assay. The format is functional. The settings on record: A2780, 48 h. The method, boiled down: as §1
The subject of the next series is T47D. Nature of the series: Growth inhibition of human T47D cells after 48 hrs by sulforhodamine B assay. The format is functional. The method in brief:
as §1

For the next series, the system named is Artemia salina. The experiment in a line: Toxicity in Artemia salina. The format is organism-based. The settings on record: in vivo.

This is an account of results in ChEMBL document CHEMBL1156174, “Antiproliferative activity of synthetic naphthoquinones related to lapachol. First synthesis of 5-hydroxylapachol” (Bioorg Med Chem, 2010).

`NC1=CC(=O)c2cccc(O)c2C1=O`: the GI50 worked out at 2.9 µM in the series with HBL-100; 3.5 µM with WiDr; 2 µM in the series on SW1573; 5.7 µM in the series on HeLa; 3.1 µM with A2780; 4 µM with T47D.
As to `CC(C)=CCC1=C(O)C(=O)c2cccc(O)c2C1=O`, the GI50 was 0.6 µM with HBL-100; 6.3 µM in the series with WiDr; 0.7 µM with SW1573; 0.42 µM in the series on HeLa; 0.57 µM with A2780; 8.1 µM in the series with T47D.
In the case of `C=CC(C)(C)C1=C(O)C(=O)c2cccc(O)c2C1=O`, the GI50 was 31 µM in the series with HBL-100; 31 µM in the series on WiDr; 36 µM in the series on SW1573; 28 µM in the series on HeLa; 26 µM in the series with A2780; 27 µM in the series with T47D.
Turning to `CC(C)=CCOC1=CC(=O)c2c(O)cccc2C1=O`, the GI50 came out at 27 µM in the series with HBL-100; 18 µM in the series with WiDr; 17 µM with SW1573; 18 µM with HeLa; 12 µM in the series on A2780; 28 µM in the series on T47D.
Consider `CC1(C)C2=C(OC1CI)C(=O)c1cccc(O)c1C2=O` (centres undefined), for which the GI50 came to 1.9 µM in the series on HBL-100; 2 µM in the series on WiDr; 1.3 µM with SW1573; 1.7 µM with HeLa; 1.7 µM with A2780; 1.8 µM in the series on T47D.
Take `CC(C)(I)C1CC2=C(O1)C(=O)c1cccc(O)c1C2=O` (centres undefined): the GI50 in the series on HBL-100 came to 2 µM; in the series on WiDr, 1.9 µM; in the series on SW1573 it was 2.3 µM; in the series with HeLa, 2.4 µM; in the series on A2780, 2.1 µM; with T47D, 2.3 µM.
`CC(C)=CCOC1=C(CC=C(C)C)C(=O)c2c(O)cccc2C1=O`: the GI50 with HBL-100 stood at 1.6 µM; in the series on WiDr, 11 µM; with SW1573, 4.3 µM; with HeLa, 1.9 µM; in the series with A2780, 1 µM; with T47D it was 21 µM.
For `CC(C)=CCC1=C(O)C(=O)c2c(O)cccc2C1=O`, the GI50 in the series with HBL-100 was 21 µM; in the series with WiDr it was 19 µM; in the series with SW1573, 18 µM; in the series with HeLa, 2.6 µM; in the series on A2780, 3.9 µM; in the series with T47D, 30 µM.
`COC1=C(CC=C(C)C)C(=O)c2c(OC)cccc2C1=O`: the GI50 in the series on HBL-100 worked out at 17 µM; in the series on WiDr it was 28 µM; in the series on SW1573 it was 5.8 µM; in the series on HeLa, 18 µM; with A2780 it was 21 µM; in the series with T47D, 45 µM.
Turning to `C=C(C)C1CC2=C(O1)C(=O)c1cccc(O)c1C2=O` (centres undefined), the GI50 with HBL-100 came out at 0.94 µM; with WiDr, 2 µM; in the series on SW1573 it was 0.83 µM; in the series on HeLa, 0.8 µM; with A2780, 0.82 µM; with T47D, 2.2 µM.
`CC(C)(O[N+](=O)[O-])C1CC2=C(O1)C(=O)c1cccc(O)c1C2=O` (centres undefined): the GI50 in the series with HBL-100 came to 2.8 µM; in the series with WiDr it was 18 µM; in the series on SW1573, 2.8 µM; in the series on HeLa it was 2.2 µM; with A2780, 2.2 µM; in the series on T47D it was 23 µM.
Regarding `CC1(C)CCC2=C(O1)C(=O)c1cccc(O)c1C2=O`, the GI50 with HBL-100 turned out to be 2.6 µM; in the series on WiDr, 18 µM; with SW1573, 2.7 µM; with HeLa it was 12 µM; in the series with A2780 it was 3.2 µM; with T47D, 21 µM.
Consider `CC(C)=CCOC1=CC(=O)c2cccc(O)c2C1=O`, for which the concentration for 50% growth inhibition (GI50) turned out to be 19 µM in the series with HBL-100; 7.3 µM in the series on WiDr; 7.7 µM in the series on SW1573; 4.5 µM in the series with HeLa; 2 µM in the series on A2780; 23 µM with T47D.
In the case of `CC1(C)C2=C(OC1CI)C(=O)c1c(O)cccc1C2=O` (centres undefined), the GI50 in the series with HBL-100 was determined as 0.41 µM; in the series on WiDr, 2 µM; in the series on SW1573, 0.4 µM; with HeLa, 1.3 µM; in the series on A2780, 1.6 µM; in the series with T47D, 2.5 µM.
In the case of `C=CC(C)(C)C1=C(O)C(=O)c2c(O)cccc2C1=O`, the GI50 in the series with HBL-100 was found to be 16 µM; with WiDr, 23 µM; in the series on SW1573, 3.8 µM; in the series with HeLa it was 24 µM; in the series with A2780, 21 µM; in the series with T47D, 30 µM.
With `CC(C)=CCOC1=C(CC=C(C)C)C(=O)c2cccc(O)c2C1=O`, the GI50 with HBL-100 was 20 µM; with WiDr, 22 µM; in the series with SW1573, 5.1 µM; in the series with HeLa it was 20 µM; in the series with A2780, 5.9 µM; in the series with T47D, 28 µM.
For `COC1=C(CC=C(C)C)C(=O)c2c(O)cccc2C1=O`, the GI50 with HBL-100 is 20 µM; in the series on WiDr it was 20 µM; in the series with SW1573, 4.8 µM; in the series with HeLa it was 3.5 µM; in the series on A2780, 1.8 µM; with T47D, 22 µM.
For `O=C1C=C(O)c2cccc(O)c2C1=O`, the GI50 was over 100 µM with HBL-100; over 100 µM with WiDr; 86 µM in the series with SW1573; 90 µM in the series on HeLa; 28 µM with A2780; over 100 µM with T47D.
Consider `O=C1C=C(O)c2c(O)cccc2C1=O`, for which the GI50 with HBL-100, in the series with WiDr, in the series on SW1573, in the series with HeLa, in the series on A2780 and in the series on T47D was over 100 µM throughout.
Take `CC1(C)C=CC2=C(O1)C(=O)c1c(O)cccc1C2=O`: the GI50 turned out to be 3.9 µM in the series with HBL-100; 19 µM with WiDr; 4.8 µM in the series with SW1573; 2.3 µM in the series with HeLa; 2.4 µM with A2780; 19 µM in the series with T47D.
On to `CC(C)(O[N+](=O)[O-])C1CC2=C(O1)C(=O)c1ccccc1C2=O` (centres undefined), for which the GI50 in the series with HBL-100 was found to be 2.1 µM; in the series with WiDr it was 4.8 µM; in the series with SW1573, 2.5 µM; with HeLa it was 1.8 µM; in the series with A2780, 2.1 µM; in the series on T47D it was 20 µM.
Consider `CN(C)C1=CC(=O)c2c(O)cccc2C1=O`, for which the GI50 in the series on HBL-100 was found to be 30 µM; in the series with WiDr, 32 µM; in the series on SW1573, 35 µM; in the series on HeLa it was 19 µM; in the series with A2780, 16 µM; in the series on T47D it was 38 µM.
`CN(C)C1=CC(=O)c2cccc(O)c2C1=O`: the GI50 turned out to be 5.7 µM in the series on HBL-100; 17 µM in the series on WiDr; 5.3 µM with SW1573; 7.1 µM in the series on HeLa; 2.4 µM with A2780; 34 µM in the series with T47D.
As to `CC1(C)CCC2=C(O1)C(=O)c1ccccc1C2=O` [ALPHA-LAPACHONE], the GI50 in the series with HBL-100 was 14 µM; in the series on WiDr, 26 µM; in the series with SW1573 it was 3.1 µM; in the series on HeLa, 15 µM; in the series on A2780, 4 µM; with T47D it was 25 µM.
Consider `C=C(C)C1CC2=C(O1)C(=O)c1ccccc1C2=O` (stereo not drawn) [DEHYDROISO-ALPHA-LAPACHONE], for which the GI50 amounted to 2.3 µM with HBL-100; 2.7 µM in the series on WiDr; 1.9 µM in the series on SW1573; 2.1 µM in the series on HeLa; 2.6 µM in the series with A2780; 21 µM in the series with T47D.
Turning to `O=C1C=CC(=O)c2c(O)cccc21` [JUGLONE], the GI50 in the series with HBL-100 is 66 µM; in the series with WiDr, 81 µM; with SW1573, 50 µM; in the series with HeLa, 89 µM; in the series on A2780, 64 µM; in the series with T47D it was 77 µM.
For the compound `CC(C)=CCC1=C(O)C(=O)c2ccccc2C1=O` [LAPACHOL], the GI50 was determined as 7.8 µM in the series with HBL-100; 36 µM in the series with WiDr; 34 µM in the series with SW1573; 2.3 µM in the series with HeLa; 1.9 µM in the series with A2780; 76 µM in the series with T47D. The compound further yielded an Activity in the series with Artemia salina of 5 ppm.
Turning to `CC1(C)CCC2=C(O1)c1ccccc1C(=O)C2=O` [LAPACHONE], the GI50 in the series on HBL-100 turned out to be 0.69 µM; in the series with WiDr, 2 µM; in the series on SW1573, 0.76 µM; in the series on HeLa it was 0.81 µM; with A2780 it was 1.1 µM; with T47D it was 2.3 µM.

What is called GI50 is the concentration giving 50% growth inhibition. Lower therefore signals greater sensitivity of the cells.
